From paper PMC10395006 (Archives of toxicology, 2022)

Assays:
[1] = cited from earlier work
[2] = test system: HepG2 cells
[3] = target: CYP2C19 (Homo sapiens, UniProt P33261); details: human liver microsomes
[4] = test system: CYP3A4; details: human liver microsomes
[5] = target: T1, CYP2D6-overexpressing HepG2 cells (Homo sapiens, UniProt P10635)
[6] = target: T2, CYP3A4-overexpressing HepG2 cells (Homo sapiens, UniProt P08684); assay: Mass spectrometry of perhexiline and metabolites in CYP-overexpressing cells; details: 5 μM perhexiline, 24 h
[7] = test system: CYP2C19-overexpressing HepG2 cells; assay: Perhexiline toxicity endpoints; type: cell-based, human; details: 5–10 μM, 24 h
[8] = test system: HepG2 cells; assay: Lactate dehydrogenase; type: cell-based, human; details: 2.5-10 μM, 24 h
[9] = test system: CYP1A2-overexpressing HepG2 cells; assay: Perhexiline toxicity endpoints; type: cell-based, human; details: 5–10 μM, 24 h
[10] = test system: CYP1A2-overexpressing HepG2 cells; assay: Mass spectrometry of perhexiline and metabolites in CYP-overexpressing cells; type: in vitro ADME, human; details: 5 μM perhexiline, 24 h
[11] = CellTiter-Blue cell viability assay; details: human, HepG2 cells
[12] = test system: HepG2 cells; assay: CellTiter-Blue cell viability assay; details: 2.5-10 μM, 24 h
[13] = target: T2, CYP3A4-overexpressing HepG2 cells; type: cell-based
[14] = target: T1, CYP2D6-overexpressing HepG2 cells; assay: Mass spectrometry of perhexiline and metabolites in CYP-overexpressing cells; details: 5 μM perhexiline, 24 h
[15] = test system: HepG2 cells; assay: Caspase 3/7 activity; type: cell-based, human; details: 7.5 or 10 μM, 24 h
[16] = test system: Primary human hepatocytes; assay: Cellular ATP assay; type: cell-based; details: 24 h
[17] = test system: CYP2C19-overexpressing HepG2 cells; assay: Mass spectrometry of perhexiline and metabolites in CYP-overexpressing cells; type: in vitro ADME, human; details: 5 μM perhexiline, 24 h
[18] = test system: ATF6, ERN1, EIF2AK3, ATF4, and DDIT3 mRNA in EV control HepG2 cells; assay: Quantitative real-time PCR of ER stress genes; type: cell-based, human; details: 10 μM, 24 h
[19] = test system: HepG2 cells; assay: Mitochondrial membrane potential; type: cell-based, human; details: 2.5-10 μM, 24 h
[20] = test system: CHOP in EV control HepG2 cells; assay: Western blot of ER stress marker CHOP; type: cell-based, human; details: EV control cells upon perhexiline treatment
Procedure, shortened: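 Empty-vector control HepG2 cells seeded at 3 × 10^5 cells/ml in 60 mm plates and treated about 24 h after seeding, with 0.1% v/v DMSO as control. Cells lysed directly in RIPA buffer with protease inhibitor cocktail and total protein quantified. Immunoblotted with primary antibodies against CHOP, using GAPDH as loading reference.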

[21] = target: T1, CYP2D6-overexpressing HepG2 cells; type: cell-based
[22] = test system: HepG2 cells; assay: Cellular ATP assay; type: cell-based, human; details: 24 h
[23] = ketoconazole (CYP3A4 inhibitor)

T1 sequence (P10635 whole entry): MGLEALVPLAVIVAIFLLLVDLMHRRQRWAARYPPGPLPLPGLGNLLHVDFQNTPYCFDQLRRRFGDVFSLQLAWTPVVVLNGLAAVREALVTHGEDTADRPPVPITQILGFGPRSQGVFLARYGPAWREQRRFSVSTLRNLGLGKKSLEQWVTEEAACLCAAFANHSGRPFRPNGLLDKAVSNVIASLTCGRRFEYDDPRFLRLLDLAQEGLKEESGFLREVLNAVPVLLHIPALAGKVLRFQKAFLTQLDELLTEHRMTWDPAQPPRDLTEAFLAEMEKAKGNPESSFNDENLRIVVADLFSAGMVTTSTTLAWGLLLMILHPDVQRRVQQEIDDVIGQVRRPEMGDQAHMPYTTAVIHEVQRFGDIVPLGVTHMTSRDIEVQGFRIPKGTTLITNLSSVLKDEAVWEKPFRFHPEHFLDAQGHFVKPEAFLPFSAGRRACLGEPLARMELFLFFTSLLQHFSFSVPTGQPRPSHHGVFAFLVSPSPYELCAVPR
T2 sequence (P08684 whole entry): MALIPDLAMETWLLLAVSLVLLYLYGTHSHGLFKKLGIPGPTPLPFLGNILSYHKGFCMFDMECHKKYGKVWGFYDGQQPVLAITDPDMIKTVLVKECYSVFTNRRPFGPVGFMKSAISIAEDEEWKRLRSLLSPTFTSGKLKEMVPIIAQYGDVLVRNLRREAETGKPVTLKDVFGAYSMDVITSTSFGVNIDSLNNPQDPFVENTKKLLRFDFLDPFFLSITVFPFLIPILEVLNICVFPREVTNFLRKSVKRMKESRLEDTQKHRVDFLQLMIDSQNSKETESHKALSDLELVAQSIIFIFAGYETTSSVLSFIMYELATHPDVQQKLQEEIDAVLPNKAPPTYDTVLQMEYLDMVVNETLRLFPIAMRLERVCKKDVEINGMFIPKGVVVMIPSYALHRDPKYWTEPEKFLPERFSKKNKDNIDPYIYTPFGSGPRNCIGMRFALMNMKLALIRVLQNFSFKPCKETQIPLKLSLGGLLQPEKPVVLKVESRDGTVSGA
Chain of CYP2C19 (P33261 whole entry): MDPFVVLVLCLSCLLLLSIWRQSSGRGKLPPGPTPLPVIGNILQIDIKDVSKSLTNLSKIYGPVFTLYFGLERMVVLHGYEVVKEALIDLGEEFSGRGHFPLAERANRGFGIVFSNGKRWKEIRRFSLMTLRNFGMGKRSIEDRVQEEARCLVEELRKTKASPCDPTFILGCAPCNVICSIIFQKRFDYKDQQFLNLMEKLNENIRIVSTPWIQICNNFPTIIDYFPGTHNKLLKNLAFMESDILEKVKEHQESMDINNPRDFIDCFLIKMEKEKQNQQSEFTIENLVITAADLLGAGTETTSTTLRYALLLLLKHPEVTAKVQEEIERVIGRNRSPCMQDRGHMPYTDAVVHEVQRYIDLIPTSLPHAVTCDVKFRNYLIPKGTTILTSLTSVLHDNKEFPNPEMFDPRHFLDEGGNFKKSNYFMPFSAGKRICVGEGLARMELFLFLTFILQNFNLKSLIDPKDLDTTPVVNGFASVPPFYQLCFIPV

O[C@H]1CC[C@H](C(CC2CCCCN2)C2CCCCC2)CC1 (stereo partly drawn) [trans-OH-Phx]
plasma trans-OH-Phx level post-dosage ([1]; most patients, ref Amoah et al. 1986, Cooper et al. 1984, 1987): undetectable
IC50 [2]: 56 µM

C=C(C)[C@@H]1CCC2=CC(=O)C[C@@H](C)[C@]2(C)C1 [nootkatone]
effect on the formation of M1, M3, and M5 ([3]; nootkatone 10 μM (CYP2C19 inhibitor)): did not show significant effect
effect on the relative abundance of trans-OH-Phx ([3]; nootkatone (CYP2C19 inhibitor)): little effect

CC(=O)N1CCN(c2ccc(OCC3COC(Cn4ccnc4)(c4ccc(Cl)cc4Cl)O3)cc2)CC1 (stereo not shown) [ketoconazole]
suppression of formation of M3 (trans-OH-Phx-2) ([4]; ketoconazole 2 μM, perhexiline 30 μM): up to 80%
effect on formation of M1 (trans-OH-Phx-1) [4, 23]: reduced
effect on formation of M5 (cis-OH-Phx) [4, 23]: did not have effect

O[C@H]1CC[C@H](C(CC2CCCCN2)C2CCCCC2)CC1 (stereo partly drawn) [M1, trans-OH-Phx-1]
increase of M1 compared to EV control cells [5]: 2.6 fold

OC1CCC([C@@H](CC2CCCCN2)C2CCCCC2)CC1 (stereo in doubt) [cis-OH-Phx]
IC50 [2]: 90 µM

C1CCC(C(CC2CCCCN2)C2CCCCC2)CC1 (stereo not shown) [perhexiline]
parent perhexiline level vs EV control [6]: significant reduction
protective effect on ATP levels and LDH release vs EV control [7]: little protective effect
LDH release [8]: concentration-dependent increase
protective effect on ATP levels and LDH release vs EV control [9]: little protective effect
parent perhexiline level vs EV control [10]: significant reduction
plasma perhexiline beyond 24 h after a single administration ([1]; known extensive metabolizers, ref Cooper et al. 1987): undetectable
IC50 at 24 h [11]: 8 µM
cell viability [12]: significant decrease
caspase 3/7 activities, EV control vs CYP3A4 cells [13]: little difference
effect in JC-1 staining vs EV control [13]: marginal protective effect
protective effect on ATP levels and LDH release vs EV control ([13]; 5–10 μM, 24 h): little protective effect
amount of parent perhexiline relative to EV control [14]: 1%
caspase 3/7 activity [15]: increase
concentration at which cytotoxicity was observed starting ([16]; hepatic cells, concentrations ranged from 2.5 μM to 15 μM): 5 µM
lowest concentration at which a decrease in ATP was observed ([16]; primary human hepatocytes, 5 to 15 μM): 5 µM
parent perhexiline level vs EV control [17]: significant reduction
mRNA levels of ATF6, ERN1, EIF2AK3, ATF4, and DDIT3 (fold change vs DMSO) [18]: significantly elevated
mitochondrial membrane potential level (JC-1) [19]: significant concentration-dependent decrease
CHOP protein level [20]: markedly increased
perhexiline-induced increase in CHOP protein vs EV control [21]: greatly reduced
perhexiline-induced increase in ER stress gene mRNA vs EV control ([21]; 10 μM, 24 h): drastically attenuated
perhexiline-induced increase in caspase 3/7 vs EV control ([21]; 24 h): abolished
cellular ATP levels at 10 μM ([22]; 10 μM): largely depleted
cellular ATP levels ([22]; 2.5–10 μM): concentration-dependent decrease

C1CCC(C(CC2CCCCN2)C2CCCCC2)CC1 (single isomer, unassigned; (-)) [(−)-perhexiline]
clearance relative to the other enantiomer ([1]; attributed to CYP2D6-mediated metabolism, ref Davies et al. 2008): higher clearance rate
